# Screens: PubChem BioAssay, The Scripps Research Institute Molecular Screening Center
# TAAR1 antag = human TAAR1 antagonism. inhibition, % at 3 µM. CHO RD-HGA16 TAAR1, Fluo-8 calcium fluorescence, antagonist. Q96RJ0. hit rate 1.5% among 360,000. AID 624466;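 active = inhibition above a per-plate cutoff, the mean inhibition of test compounds on that plate plus 3 SD, cut at about 49% in these data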;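 also: 0% = DMSO plus EC80 beta-PEA response and 100% = DMSO alone without agonist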
#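 Assay system: CHO-derived RD-HGA16 cells stably expressing human TAAR1 plus Gα16. Timing: 140 s kinetic read after compound, 140 s after agonist. Technique: kinetic Fluo-8 calcium fluorescence measurement. Measure: % inhibition of agonist calcium response.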
# CHO parental Ca = signal in parental CHO cells, OX1R antagonist counter-screen | parental CHO-K1, ATP-induced calcium, Fluo-8 fluorescence | inhibition, % at 5.6 µM | hit rate 0.63% among 330,000 | AID 463079;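 active = inhibition above that plate's mean sample inhibition plus 3 SD, cut at about 26% in these data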;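 also: 0% = ATP-challenged DMSO wells and 100% = DMSO wells without ATP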
#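 Material – parental CHO cells · Reagent – ATP stimulus · Compound – single nominal dose of 5.6 µM per compound · Detection – Fluo-8 fluorescence · Read-out basis – percent inhibition of calcium signal · Controls – ATP-challenged DMSO wells low, unchallenged DMSO wells high · Repeats – no replicates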
# GPR7 antag = antagonists of human GPR7 (neuropeptides B/W receptor 1). GPR7-expressing cells, fluorescence antagonist assay. inhibition, % at 4.4 µM. hit rate 1.1% among 290,000. AID 1861; in the data active = inhibition above about 16%, passing the limit was not always enough;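 also: cells stimulated with the agonist NPW; 0% = agonist with vehicle and 100% = vehicle without agonist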
# TAAR1 agonist = human TAAR1 agonism | Q96RJ0 | CHO RD-HGA16 TAAR1, Fluo-8 calcium fluorescence; vehicle wells 0%, saturating PEA agonist 100% | activation, % at 3 µM | hit rate 0.99% among 360,000 | AID 624467;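 active = activation above the mean activation of all test compounds in the run plus 3 SD, cut at about 38% in these data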
#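 Test system: RD-HGA16 (CHO) cells co-expressing Gα16 and hTAAR1; dosing: one-point dosing at 3 µM (nominal); timing: 17-24 h seeding, 75 min 37 °C dye, 30 min RT; signal: kinetic Fluo-8 calcium fluorescence; read-out basis: % activation relative to PEA EC100 response; controls: DMSO and PEA EC100; replicates: n 1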
# OX1R antag-1 = blocks the human orexin 1 receptor; O43613; OX1R-expressing cells, FRET antagonist read-out; inhibition, % at 6.6 µM; hit rate 1.8% among 330,000; AID 485270; in the data active = inhibition mostly above about 38%, no sharp cut-off; inactive = mostly below about 40%;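 also: 0% = agonist challenge alone and 100% = reference antagonist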
# Target sequence (O43613 whole entry, looked up): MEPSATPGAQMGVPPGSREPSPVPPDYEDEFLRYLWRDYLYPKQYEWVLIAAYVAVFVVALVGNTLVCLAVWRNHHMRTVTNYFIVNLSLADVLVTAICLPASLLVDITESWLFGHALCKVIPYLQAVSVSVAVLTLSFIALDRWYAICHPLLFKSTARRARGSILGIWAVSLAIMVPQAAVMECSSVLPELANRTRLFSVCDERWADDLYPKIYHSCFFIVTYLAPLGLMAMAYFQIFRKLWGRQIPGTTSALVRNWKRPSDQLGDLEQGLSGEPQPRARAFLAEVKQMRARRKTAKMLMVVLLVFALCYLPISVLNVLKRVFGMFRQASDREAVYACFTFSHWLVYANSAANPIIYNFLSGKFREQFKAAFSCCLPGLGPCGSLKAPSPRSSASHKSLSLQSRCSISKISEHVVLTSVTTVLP
# OX1R antag-2 = blocks the human orexin 1 receptor | O43613 | CHO/OX1R cells, Fluo-8 calcium fluorescence, orexin A | inhibition, % at 5 µM | hit rate 0.43% among 330,000 | AID 434989;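 active = inhibition above its plate's threshold, mean inhibition of all tested compounds on the plate plus 3 SD, cut at about 37% in these data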;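 also: 0% = orexin A challenge wells and 100% = SB-334867-A antagonist wells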
# GPR7 antag cf = confirmation of human GPR7 antagonists; shares compounds with GPR7 antag; GPR7-expressing cells, calcium fluorescence antagonist mode; inhibition, % at 4.4 µM; hit rate 52% among 2,400; in the data active = inhibition above about 24%;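 also: stimulated with the GPR7 agonist NPW; 0% = agonist plus vehicle and 100% = vehicle alone without agonist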
# MCHR1 antagonist = antagonizes human MCHR1, a GPR7 antagonist counter-screen. shares compounds with GPR7 antag. MCHR1-expressing cells, fluorescence antagonist assay. inhibition, % at 4.4 µM. hit rate 62% among 2,400. AID 2148; in the data active = inhibition above about 22%;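 also: 0% = vehicle with agonist and 100% = vehicle without agonist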
# * = called active by the depositor; . = no result given. Compounds with a hit are over-represented: about 4.6% of the library has one in this group of screens.
SMILES,TAAR1 antag,CHO parental Ca,GPR7 antag,TAAR1 agonist,OX1R antag-1,OX1R antag-2,GPR7 antag cf,MCHR1 antagonist
N#CCCn1cc(/C=N/O)c(-c2ccc(-c3ccccc3)cc2)n1,6,0,27*,1,23,6,31*,42*
C[C@H](O)[C@@H]1C(=O)N2CCc3ccc(N4CCN(C)CC4)cc3[C@@H]2C[C@@H]1N(C)C(=O)c1ccco1,-1,.,.,0,.,.,.,.
COc1ccccc1CCNC(=O)Cn1ccc2cc(S(=O)(=O)N3CCC(C)CC3)ccc21,9,5,7,20,22,11,.,.
O=C(Nc1ccc(OCCO)cc1)c1csc([C@@H]2O[C@H](CO)[C@H](O)[C@H](O)[C@H]2O)n1,-17,.,.,3,.,.,.,.
Cc1ccc(NC(=O)COc2ccccc2CNC(C)(C)CC(C)(C)C)cc1,-3,-10,25*,46*,6,-14,35*,46*
O=C(CN1CCN(S(=O)(=O)c2ccc(Cl)cc2)CC1)Nc1ccc(F)cc1F,.,-10,24*,.,24,-32,34*,22*
O=C(Nc1ccccc1)Nc1cccc2ccccc12,-7,-6,37*,3,21,-29,5,22*
CC(=O)Nc1cccc(-c2nc3ccccc3[nH]2)c1,10,13,-5,4,14,-15,.,.
CCN(CC(=O)Nc1cc(Cl)ccc1C)c1ncnc2sc(C)c(C)c12,11,-16,23*,2,25,-22,11,44*
CCOc1ccccc1NC(=O)CCN(c1ccc(C)cc1)S(=O)(=O)c1ccccc1,-6,-23,13,-1,55,1,.,.
CCC(C)n1c(SCc2ccc([N+](=O)[O-])cc2)nc2ccsc2c1=O (centres undefined),34,-26,25*,5,23,-17,23,44*
CCc1ccc(NC(=O)C2(c3ccccc3)CC2(Cl)Cl)cc1 (centres undefined),47,14,29*,55*,13,52*,65*,76*
CCCCN1C(=O)C(NC(C)=O)c2ccccc21 (centres undefined),-17,1,26*,6,12,-6,-15,20
COc1cccc(CNC23CC4CC(CC(C4)C2)C3)c1OCc1ccccc1,-16,9,39*,14,12,-25,.,.
COc1ccc(C(CNC(=O)c2ccc(S(=O)(=O)Nc3ccc(F)cc3)cc2)N(C)C)cc1 (centres undefined),17,2,54*,45*,19,-2,51*,49*
CCO[C@H]1OC(C(=O)NCc2ccccc2)=C[C@@H](c2ccc3c(c2)OCO3)[C@@H]1CCCO,17,-11,33*,50*,20,-9,18,16
O=C(CCN1C(=O)c2ccccc2C1=O)Nc1ccc2c(c1)OCCO2,16,-12,23*,14,9,-21,0,-1
COc1ccc(Nc2nnc(-c3ccc(C(=O)NCCO)cc3)c3ccccc23)cc1,-2,-15,60*,-1,25,-10,2,36*
O=S(=O)(c1ccccc1)N1CCCc2nc(-c3ccc(Br)cc3)ccc21,29,.,.,0,.,.,.,.
CC1CCC(NC(=O)C2c3ccccc3C(=O)N2Cc2cccs2)CC1 (centres undefined),1,-12,11,-3,3,-17,.,.
COc1ccc(Cl)cc1CN1C(=O)C(Cc2ccccc2)ON=C1C (centres undefined),-9,.,.,2,.,.,.,.
O=C(CCCc1cccs1)N1CCN(S(=O)(=O)c2ccccc2Br)CC1,6,-6,29*,8,13,-27,11,25*
COc1ccccc1C(=O)CN1C(=O)NC2(CCc3ccccc32)C1=O (centres undefined),-8,-12,.,4,28,-13,.,.
CCN(c1cccc(C)c1)S(=O)(=O)c1cccc2nsnc12,4,-19,23*,6,37,-18,-25,39*
C=CCNc1nc2c(c(=O)n(C)c(=O)n2C)n1Cc1ccc(F)cc1,15,40*,-6,3,29,-31,.,.
SMILES,TAAR1 antag,CHO parental Ca,GPR7 antag,TAAR1 agonist,OX1R antag-1,OX1R antag-2,GPR7 antag cf,MCHR1 antagonist
CCOC(=O)C1CCN(S(=O)(=O)c2c(Cl)ccc3nonc23)CC1,-5,14,44*,4,89*,9,56*,46*
CCN(C(=O)c1cc2c(s1)-c1ccccc1OC2)c1cc(OC)ccc1OC,-9,35*,31*,0,14,-8,50*,56*
Cc1ccc(N(CC(O)Cn2c3ccccc3c3ccccc32)S(C)(=O)=O)cc1 (centres undefined),44,0,24*,11,31,21,30*,45*
CC(=O)N1CCN(CC(=O)Nc2ccc3c(c2)CCC3)CC1,11,-6,23*,3,22,-6,-10,-1
CCOc1ccc(Oc2c(/C=N/NC(N)=O)c(C)nn2-c2ccccc2)cc1,-9,-13,-9,3,9,-3,.,.
COc1ccc(-c2nnn(CC(=O)NCc3ccc4c(c3)OCO4)n2)cc1OC,10,-18,22*,4,21,-19,0,2
CC(=O)c1ccc(NC(=O)c2ccccc2-c2ccccc2C(=O)O)cc1,-2,-4,27*,-1,21,-13,1,-2
Cn1nnnc1SCCNCC#Cc1ccccc1,2,-8,26*,8,18,-14,8,4
CCN(CC(=O)Nc1c(F)cccc1F)C(=O)c1cccc(S(=O)(=O)N2CCCc3ccccc32)c1,16,.,.,6,.,.,.,.
Cc1ccc(NC(=O)C2(C)CCN2Cc2cccc3c2OCO3)cc1O (centres undefined),-16,.,.,0,.,.,.,.
O=C(N[C@H](C(=O)N1CCC[C@H]1C(=O)NC1CCCC1)C1CCCCC1)c1ccccn1,-15,.,.,0,.,.,.,.
CC(=O)Nc1ccc(S(=O)(=O)N2CCc3cc4c(cc3C2)OCCCO4)cc1,-52,21,29*,0,24,-3,15,37*
C/C(=N\NC(=O)c1nnn(-c2nonc2N)c1C)c1ccc(OCc2ccccc2)cc1,-19,-16,39*,2,7,-14,-1,8
